Casp6 inh: human caspase-6 inhibitors, primary screen, biochemical, VEID-R110 fluorescence, single point, set 2; P55212; actives 0.53% (n = 350,000); inhibition, % at 12.5 µM; AID 686996, 2013; purified caspase-6, Z-VEID-R110 cleavage fluorescence;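 active = mean inhibition across replicates at least about 35%, with every replicate also reaching that limit, limit read from the data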;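 also: 0% = median of neutral control wells and 100% = no fluorescence left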
LEDGF integ inh: blockers of LEDGF/p75-dependent integrase strand transfer – biochemical, TR-FRET, high throughput, primary screen | HIV-1 integrase (with human LEDGF/p75) | TR-FRET IN-LEDGF/p75 DNA integration, Eu/Cy5 | inhibition, % at 3.7 µM | actives 0.64% (n = 370,000);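 active = inhibition above the screen-wide mean plus 3 SD, cut at about 13% in these data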;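 also: signal is the Cy5 over europium emission ratio at 671 and 618 nm; 0% = plate median of compound wells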
TDP2 inh: human TDP2 enzyme inhibitors, primary screen, biochemical, epi absorbance, recombinant enzyme | Tyrosyl-DNA phosphodiesterase 2 (Homo sapiens), O95551 | T5PNP hydrolysis, p-nitrophenol absorbance 415 nm | inhibition, % at 12.8 µM | actives 0.34% (n = 370,000);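 active = inhibition above the mean of all tested compounds plus 3 SD, set per campaign, cut at about 25% in these data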;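 also: 0% = DMSO with enzyme and 100% = buffer with substrate but no TDP2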
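Evaluation: % inhibition relative to enzyme-containing and enzyme-free wells. Material: recombinant human TDP2. Benchmarks: enzyme-free and DMSO wells. Timing: enzyme reaction with compound for 2 h at 37 °C. Compound dosing: 12.8 µM only. Measured by: p-Nitrophenol epi absorbance. Reagent: T5PNP substrate at 5 mM, a TopII-DNA adduct mimic. Replication: single well per compound.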
NSD2 inh: NSD2 histone methyltransferase inhibitors, primary screen, biochemical, AlphaScreen, single concentration, set 2; Histone-lysine N-methyltransferase NSD2 (Homo sapiens), O96028; NSD2 peptide methylation, 120 min; inhibition, % at 12.5 µM; actives 0.54% (n = 310,000); in the data active = inhibition above about 50%
UHRF1 MBD2 ctr: UHRF1 methylated DNA binding inhibitors, primary screen, counter-screen for MBD2 inhibitor project, biochemical, TR-FRET, human UHRF1, single concentration; actives 0.75% (n = 370,000); UHRF1 binding to methylated oligo; AID 687016, 2013; inhibition, % at 4.4 µM; E3 ubiquitin-protein ligase UHRF1 (Homo sapiens), Q96T88; in the data active = inhibition above about 21%;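 also: UHRF1 SRA domain binding a hemimethylated CpG hairpin DNA probe; 0% = median of test compound wells and 100% = reference inhibitor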
MBD2 inh: inhibitors of MBD2 binding to methylated DNA, primary screen, biochemical, TR-FRET, DNA-binding domain, human; MBD2 binding to methylated oligonucleotide; Methyl-CpG-binding domain protein 2 (Homo sapiens), Q9UBB5; actives 0.31% (n = 370,000); inhibition, % at 4.4 µM; in the data active = inhibition above about 13%
Target sequence (Q9UBB5 whole entry, looked up, the tested form may be a part): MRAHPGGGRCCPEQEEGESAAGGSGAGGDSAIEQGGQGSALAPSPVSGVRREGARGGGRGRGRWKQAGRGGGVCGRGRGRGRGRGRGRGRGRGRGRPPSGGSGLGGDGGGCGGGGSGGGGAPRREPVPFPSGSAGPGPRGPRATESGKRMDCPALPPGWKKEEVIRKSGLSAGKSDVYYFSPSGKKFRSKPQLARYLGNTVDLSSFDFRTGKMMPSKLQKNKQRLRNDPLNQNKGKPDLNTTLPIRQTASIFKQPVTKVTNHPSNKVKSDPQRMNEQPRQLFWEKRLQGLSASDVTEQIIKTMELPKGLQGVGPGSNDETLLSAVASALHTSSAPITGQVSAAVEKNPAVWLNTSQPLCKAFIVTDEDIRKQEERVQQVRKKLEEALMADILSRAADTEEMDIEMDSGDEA
TDP2 confirm: human TDP2 enzyme inhibitors, retest, confirmation, biochemical, epi absorbance, recombinant enzyme; shares compounds with TDP2 inh; actives 22% (n = 1,100); absorbance read-out; inhibition, % at 12.8 µM; AID 743263, 2014; in the data active = inhibition above about 25%;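 also: 0% = vehicle with enzyme and 100% = no enzyme buffer only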
Numbers without * were called inactive; . = no result given; ! = not confirmed by another sample. The list is not random: actives were taken first. Their share in the collection is about 1.9%.

SMILES	Casp6 inh	LEDGF integ inh	TDP2 inh	NSD2 inh	UHRF1 MBD2 ctr	MBD2 inh	TDP2 confirm
C[C@@H]1CN([C@H](C)CO)C(=O)Cc2cc(NC(=O)CCC(F)(F)F)ccc2O[C@@H]1CN(C)C(=O)Nc1cccc2ccccc12	5	.	.	.	.	.	.
CCCN1CCN(CCCNC(=O)Cn2nc(C)n3c(cc4cc(OC)ccc43)c2=O)CC1	-16	0	27*	2	-8	1	-5
CCOC(=O)CSC1=NC(=O)/C(=C/c2ccc(Br)cc2)S1	2	4	25*	-2	0	0	4
COCC(=O)Nc1ccc2c(c1)C(=O)N(C)C[C@@H](OC)[C@@H](C)CN(Cc1ccccc1)[C@H](C)CO2	-3	.	.	.	.	.	.
CC1=NN(c2ccc(S(=O)(=O)O)cc2C)C(=O)C1	10	1	34*	15	-5	-6	38*
CSc1ccc(CN(C)CC(=O)Nc2c(F)cccc2F)cc1	7	-1	29*	4	0	0	20
COc1ccc(OC)c(CCNC(=O)CN2C(=O)CCSc3ccccc32)c1	-3	-1	26*	-1	2	4	2
CCCCC(Sc1nc(N)c(NC(=O)c2ccco2)c(=O)[nH]1)C(=O)O (configuration not stated)	6	2	26*	2	0	-3	2
COc1ccc(CC(=O)OC(C)C(=O)NCc2ccc3c(c2)OCO3)cc1OC (configuration not stated)	2	2	44*	0	-1	-6	3
C=C1CCC[C@]2(C)C[C@H]3OC(=O)C(CNCCN(CC)CC)[C@H]3CC12 (some centres not stated)	.	1	34*	13	-1	-3	-4
CC1CCCC(NC(=O)COC(=O)c2sc3ccccc3c2Cl)C1C (configuration not stated)	4	3	-2	-2	2	2	.
O=C(C[C@@H]1C[C@H]2c3cc(NS(=O)(=O)c4ccc(F)cc4)ccc3O[C@H]2[C@H](CO)O1)NCCN1CCCCC1	2	.	.	.	.	.	.
CCOC(=O)C1CCN(CC(O)COCc2ccc(Cl)cc2)CC1 (configuration not stated)	-6	-1	7	-3	-3	3	.
C/C=C/c1ccc([C@@H]2[C@@H](CO)N(C(=O)c3cnccn3)C23CN(C(=O)CC)C3)cc1	-1	.	.	.	.	.	.
COC(=O)CCC(=O)OC1(C)C(=O)C=C2C=C(C3CC3)N(C3CC3)C=C2C1=O (configuration not stated)	31	7	38*	.	2	-1	10
O=C(COc1ccc(Cl)cc1)Nc1ncc([N+](=O)[O-])s1	-1	5	-21	-1	2	-3	.
COc1ccc(S(=O)(=O)N(C)C[C@@H]2OCCCC[C@H](C)Oc3ccc(NS(=O)(=O)c4ccc(F)cc4)cc3C(=O)N([C@@H](C)CO)C[C@@H]2C)cc1	1	.	.	.	.	.	.
CCOC(=O)C1CCN(CC(=O)N2C(C)CCCC2C)CC1 (configuration not stated)	.	0	27*	2	0	-1	1
Oc1ccc(NC(=S)Nc2ccccc2)cc1	2	1	25*!	0	-5	-8	-4
COc1cc(NC2CCCCC2O)c2nc(-c3ccc(Cl)cc3)ccc2c1 (configuration not stated)	2	12	33*	2	-9	-9	-2
O=C(C1CCCC1)N1CC[C@H]2[C@H](CO)Nc3ccc(Br)cc3[C@H]21	3	.	.	.	.	.	.
CCN(CC)S(=O)(=O)c1ccc(N2CCN(S(=O)(=O)c3ccccc3)CC2)nc1	3	3	25*	0	-1	2	2
COc1cc(/C=C2/C(=O)N(c3ccc([N+](=O)[O-])cc3)N=C2N2CCOCC2)ccc1O	3	3	67*	.	11	-1	32*
S=C(N/N=C/c1ccc2ncccc2c1)Nc1cccnc1	5	-6	10	0	-5	-2	.
CC(C)CC#Cc1ccc2c(c1)O[C@H](CN(C)Cc1ccncc1)[C@H](C)CN([C@@H](C)CO)S2(=O)=O	0	.	.	.	.	.	.
SMILES	Casp6 inh	LEDGF integ inh	TDP2 inh	NSD2 inh	UHRF1 MBD2 ctr	MBD2 inh	TDP2 confirm
COc1ccc(CNCCCC(=O)Nc2c(Cl)ccc(C)c2Cl)cc1OC	-9	3	29*	4	-1	2	8
Cc1ccc(-c2csc(NCCn3c(-c4ccncc4)nc4cc(C(F)(F)F)ccc43)n2)cc1	1	-3	-8	.	3	0	.
Cc1ccc(C)c(S(=O)(=O)Nc2ccc(O)c3ccccc23)c1	20	8	42*	6	0	-17	15
FC(F)Sc1ccc(NC(=S)NC2CCCCC2)cc1	.	5	-16	-3	-5	-5	.
COc1ccc(N2CCN(CC(=O)N3c4ccccc4CC3C)CC2)cc1 (configuration not stated)	0	0	26*	7	-1	0	10
C[C@@H]1CCCCO[C@H](CN(C)S(=O)(=O)c2cn(C)cn2)[C@H](C)CN([C@@H](C)CO)C(=O)c2cc(NC(=O)CCC(F)(F)F)ccc2O1	-3	.	.	.	.	.	.
N#Cc1ccccc1S(=O)(=O)N1CCN(CC(O)COc2ccccc2F)CC1 (configuration not stated)	-1	0	28*	-1	0	-1	8
Cc1noc(C)c1NC(=O)N[C@@H]1CC[C@H](CC(=O)N2CCCCC2)O[C@@H]1CO	0	.	.	.	.	.	.
Nc1c(S(=O)(=O)c2cccs2)c2nc3ccccc3nc2n1Cc1ccccc1	.	6	44*	4	9	5	4
COc1ccc(Nc2nc(-c3ccc(OC)cc3)c(CCC(=O)O)s2)cc1	0	3	-29	5	0	-2	.
COc1cccc(-n2c(=O)c3ccccc3n3c(=S)[nH]nc23)c1	1	-2	69*	3	1	-6	3
COc1ccc(S(=O)(=O)Nc2ccc3c(c2)[C@@H]2C[C@@H](CC(=O)N(C)C)O[C@H](CO)[C@@H]2O3)cc1	1	.	.	.	.	.	.
